Source: PubChem BioAssay
An excerpt weighted towards active compounds, which were near 1.5% of everything screened.
Arrestin-AP2 inh: blocks beta-arrestin peptide binding to AP2 adaptin; FITC-arrestin peptide / GST-AP2 beads, flow cytometry; AP2 beta2 appendage carries R879A mutation; inhibition, % at 10 µM; 340,000 compounds, 0.31% hits; AID 504490;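 active = inhibition above a set limit, near 3 SD of compounds lacking own fluorescence, cut at about 54% in these data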;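 note: plate controls were DMSO wells for no effect and 5 µM unlabelled arrestin peptide for full effect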
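Material – GST-tagged AP2 beta2-adaptin appendage (R879A) on 4 µm glutathione beads · Probe or stimulus – fluorescein-tagged arrestin peptide at 50 nM final · Timing – 12 min plus 1 h, RT · Detection – bead flow cytometry, FITC channel · Read-out basis – inhibition as reduced fluorescein signal on beads, percent · Medium – PBS plus Tween 20 (0.05%) and BSA (0.1%)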
Pemphigus Ab inh: inhibitors of pemphigus antibody binding to human desmoglein-3 | P32926 | binding (percent of control), % at 10 µM | DSG3-coupled beads, scFv-anti-DSG3-GFP binding, flow cytometry; active compounds read low | AID 588358 | 310,000 compounds, 0.48% hits;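 active = binding more than 3 SD below its plate's average and above zero; inconclusive = below that plate limit but binding exactly zero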;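 note: hits lower antibody fragment binding to DSG3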
Target sequence (P32926 whole entry, looked up, the tested form may be a part): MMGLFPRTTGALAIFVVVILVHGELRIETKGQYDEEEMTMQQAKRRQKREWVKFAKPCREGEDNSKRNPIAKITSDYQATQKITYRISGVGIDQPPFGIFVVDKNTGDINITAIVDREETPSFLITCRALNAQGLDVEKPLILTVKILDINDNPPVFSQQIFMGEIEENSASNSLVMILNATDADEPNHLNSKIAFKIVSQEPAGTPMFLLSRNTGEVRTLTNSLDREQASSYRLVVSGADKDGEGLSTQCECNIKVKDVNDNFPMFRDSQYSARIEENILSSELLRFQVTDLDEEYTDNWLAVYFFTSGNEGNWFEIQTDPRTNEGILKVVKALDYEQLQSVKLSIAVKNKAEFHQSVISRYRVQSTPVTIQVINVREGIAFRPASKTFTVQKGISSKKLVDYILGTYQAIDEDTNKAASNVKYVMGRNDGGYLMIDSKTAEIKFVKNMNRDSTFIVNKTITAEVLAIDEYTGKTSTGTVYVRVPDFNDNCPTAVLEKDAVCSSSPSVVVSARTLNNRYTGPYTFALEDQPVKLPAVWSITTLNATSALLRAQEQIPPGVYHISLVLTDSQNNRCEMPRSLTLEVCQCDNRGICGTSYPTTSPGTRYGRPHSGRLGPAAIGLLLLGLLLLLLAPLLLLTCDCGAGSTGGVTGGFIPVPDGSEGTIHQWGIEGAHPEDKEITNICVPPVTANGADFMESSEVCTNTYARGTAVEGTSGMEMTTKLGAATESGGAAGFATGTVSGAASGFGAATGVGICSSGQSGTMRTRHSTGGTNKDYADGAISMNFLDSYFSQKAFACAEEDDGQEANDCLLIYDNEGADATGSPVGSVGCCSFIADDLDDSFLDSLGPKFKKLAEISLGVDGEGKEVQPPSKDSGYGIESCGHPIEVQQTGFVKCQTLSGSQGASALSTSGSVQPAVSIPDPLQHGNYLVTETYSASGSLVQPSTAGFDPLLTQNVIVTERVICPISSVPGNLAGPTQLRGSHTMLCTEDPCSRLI
HDAC3 inhib: inhibitors of human histone deacetylase 3; recombinant HDAC3, fluorogenic peptide/trypsin coupled, fluorescence; inhibition, % at 8.3 µM; 320,000 compounds, 0.15% hits; in the data active = inhibition above about 26%, passing the limit was not always enough; inconclusive = no clear call, values can overlap the other calls
LANA-H2A inh: blocks KSHV LANA binding to histone H2A/H2B. Q9QR71. cell-free LANA-H2A/H2B peptide, fluorescence polarization. inhibition, % (no concentration beside the values). 320,000 compounds, 0.6% hits; in the data active = inhibition mostly above about 10%, no sharp cut-off; inactive = mostly below about 6.7%
T cell modulator: T cell immune modulation candidate. 2C CD8+ T cell-vesicle binding, flow cytometry; active compounds read low. 330,000 compounds, 0.068% hits. response (vesicle binding), % at 7 µM. AID 2052;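 active = response, share of CD8 T cells binding vesicles, and their 90th percentile fluorescence all below set limits, cut at about 80% in these data, passing the limit was not always enough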;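 note: values below 100% mean blocked vesicle binding to the CD8+ T cells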
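Material: murine 2C transgenic CD8+ T lymphocytes / Also added: QL9-peptide-loaded Drosophila micro-vesicles bearing Ld, ICAM-1 and B7-1 / Schedule: binding step 1.5 h, 37 °C, antibody labelling 20 min, ice / Signal: flow cytometry, PE anti-B7-1 (FL2) versus Alexa647 anti-CD8 (FL8), PFA-fixed / Evaluation: percent CD8+ FL2 mean versus row control / Benchmarks: naked versus QL9-loaded vesicles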
Arr-AP2 CP1: blocks beta-arrestin peptide binding to human AP2. shares compounds with Arrestin-AP2 inh. GST-AP2 beads, FITC arrestin peptide binding, flow cytometry; GST-fused beta2-adaptin appendage, R879A mutant. inhibition, % at 10 µM. 1,300 compounds, 2% hits;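 active = inhibition above a set limit, roughly 3 SD of non-fluorescent compound noise, cut at about 38% in these data; inactive = inhibition at or below that limit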;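 note: loss of bead fluorescence from 50 nM FITC arrestin peptide bound to appendage; 0% = negative control wells and 100% = excess unlabelled arrestin peptide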
GST GSH counter: GST-GSH bead binding interference, counter-screen | shares compounds with Arrestin-AP2 inh | GST-fluorescein binding to GSH beads, fluorescence | AID 588338 | 1,300 compounds, 2% hits | inhibition, % at 10 µM;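 active = inhibition above 50%, about 3 SD of the inhibition seen with non-fluorescent compounds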;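 note: fluorescein maleimide labelled GST captured on 4 micron glutathione beads; higher means more loss of bead fluorescence from quenching or blocked binding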
An asterisk follows results filed as active; i = inactive; ? = inconclusive; / = not tested or not shown.

SMILES	Arrestin-AP2 inh	Pemphigus Ab inh	HDAC3 inhib	LANA-H2A inh	T cell modulator	Arr-AP2 CP1	GST GSH counter
O=C(NC(=S)Nc1ccc(N2CCOCC2)cc1)c1cccs1	60*	108	6	6	225	-4	3
COc1ccccc1N1CCN(C(=O)COc2cccc(C)c2C)CC1	61*	115	/	/	i	-10	-2
CCn1c(=O)n(CC(=O)Nc2ccc(F)cc2)c(=O)c2ccccc21	12	92	0	3	372	-2	-10
COc1ccc(S(=O)(=O)N2CCOCC2)cc1NC(=O)c1ccccc1C	20	/	0	3	0	/	/
CC(C)CNS(=O)(=O)c1ccc(S(=O)(=O)N2CCC3(CC2)OCCO3)cc1	0	99	-12	-2	i	/	/
CCS(=O)(=O)Nc1cccc(C2=NN(C(C)=O)C(c3cccs3)C2)c1 (stereo not drawn)	54*	94	-1	2	165	-4	-10
CCn1c(C)nc2cc(C(=O)NNC(=O)Nc3ccc(Cl)cc3)ccc21	57*	119	3	4	572	-13	0
COC(=O)c1nc2ccc(N3CCOCC3)cc2c(C)c1C(=O)OC	57*	/	-26	0	329	-1	5
CCOc1ccc(S(=O)(=O)Nc2ccc(C(=O)NCC3CCCO3)cc2)cc1 (stereo not drawn)	56*	101	-12	-5	385	21	-9
CCOc1ccc(/C=C/C(=O)NCCc2ccc(OC)c(OC)c2)cc1	57*	106	2	3	280	-12	-8
COc1ccc(CCN2CC(C(=O)N(C)CCc3cn[nH]c3)CCC2=O)cc1 (stereo not drawn)	12	102	/	/	/	/	/
Cn1c(SCC(=O)Nc2cccnc2Cl)nc2ccccc21	38	90	-3	1	494	/	/
COc1ccc(OCCn2c(=N)n(CCO)c3ccccc32)cc1	35	90	-1	-5	196	/	/
COc1ccc(-c2sc3ccc(N4CCOCC4)cc3c2-c2ccc(O)cc2)cc1	6	104	-4	-1	545	/	/
COc1ccc(-c2n[nH]c(=S)n2Cc2ccccc2)cc1	56*	92	2	0	191	-22	-7
Cc1cccn2c(=O)c3cc(C(=O)NC4CCCC4)c(=N)n(CCCN4CCOCC4)c3nc12	-5	105	-134	3	264	/	/
COc1ccc(CNC(=O)CNC(=O)c2ccc(Br)o2)cc1OC	24	100	3	-27	346	/	/
Cc1cc(NC(=O)CCC(=O)N(Cc2cccnc2)C(C(=O)NC(C)(C)C)c2ccccc2Cl)no1 (stereo not drawn)	57*	108	-3	-7	419	-11	3
C/C(=N\NC(=O)c1ccc(CSc2nncn2C)cc1)c1ccc2ccccc2c1	55*	109	1	4	86	4	-3
Cc1cc(O)ccc1N/C=C/c1onc(C)c1[N+](=O)[O-]	99*	84	16	0	269	-2	9
Cc1c(C(=O)Nc2ccccc2N2CCN(C)CC2)oc2ccc(F)cc12	38	103	/	/	/	/	/
CCOc1ccccc1N1CCN(C(=O)CC(C)(C)C)CC1	55*	114	4	-4	245	5	-6
Cc1ccc2c(c1)cc1c(=O)n(CC(=O)NCc3ccccn3)nc(C)n12	1	91	-5	-2	250	/	/
Cc1ccc(Cl)c2c1NC(=O)C2=O	-4	103	4	3	0.0*	/	/
CCOc1ccc(NC(=S)N2CCC(C(=O)c3ccc(F)cc3)CC2)cc1	6	126	/	/	/	/	/
SMILES	Arrestin-AP2 inh	Pemphigus Ab inh	HDAC3 inhib	LANA-H2A inh	T cell modulator	Arr-AP2 CP1	GST GSH counter
C1=C(CCNc2nnnn2-c2ccccc2)CCCC1	55*	/	6	1	546	4	-1
O=C1CCCC(O)=C1Sc1ccccc1C(=O)O	74*	98	?	-2	130	11	7
Cc1cccc(NC(=O)Nc2cnccn2)c1C	-5	111	5	-2	257	-8	-5
COC(=O)c1ccc(CN(C(=O)N2CCN(C)CC2)S(=O)(=O)c2ccc(C)cc2)cc1	16	96	-3	-3	437	/	/
Nc1c(C(=O)NC2CC2)sc2nc3c(c(-c4ccco4)c12)CC/C3=C/c1ccco1	55*	/	2	2	524	35	22
COc1ccc(NC(=O)CSc2nnc(C)n2C2CC2)cc1S(=O)(=O)N1CCOCC1	22	96	-5	4	484	/	/
Nc1nc(SCc2ccccc2)c2ncn(CCO)c2n1	22	118	/	/	/	/	/
CC(C)CCOc1ccc(NC(=O)C2OC3OC(C)(C)OC3C3OC(C)(C)OC23)cc1 (stereo not drawn)	-8	/	3	3	686	/	/
